Measurements as given in ChEMBL document CHEMBL1250508, “Synthesis and cytotoxic potency of novel tris(1-alkylindol-3-yl)methylium salts: role of N-alkyl substituents” (Bioorg Med Chem, 2010).
Active and inactive are the calls of the source. No cut-off for these calls is given here.

Experiments:
HCT-116 [1] = experiment: Cytotoxicity against human HCT116 cells after 72 hrs by MTT assay; format: functional, cell-based; conditions: HCT-116, 72 h
Summary of the method: (§1)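 Tumour lines were grown in DMEM with 5% fetal calf serum, 2 mM L-glutamine, penicillin and streptomycin at 37 °C, 5% CO2, and used in log phase. 5×10^3 cells per well were exposed to serial concentrations (each in triplicate; 10 mM DMSO stocks diluted in water) or 0.1% DMSO for 72 h. MTT was added for 2 h, formazan dissolved in DMSO, and A540 read. IC50 was taken at 50% viability versus vehicle.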

K562 = experiment: Cytotoxicity against human K562 cells after 72 hrs by MTT assay; format: functional, cell-based; conditions: K562, 72 h; summary of the method: as §1
HCT-116 [2] = experiment: Induction of apoptosis in human HCT116 cells assessed as loss of DNA integrity at 1 uM after 24 to 48 hrs using Annexin V-FITC staining by flow cytometry; format: functional, cell-based
HCT-116 [3] = experiment: Induction of apoptosis in p53 deficient human HCT116 cells at 1 uM after 24 to 48 hrs using Annexin V-FITC staining by flow cytometry; format: functional, cell-based
HCT-116 [4] = experiment: Induction of apoptosis in human HCT116 cells assessed as programmed cell death at 1 uM after 24 to 48 hrs using Annexin V-FITC staining by flow cytometry; format: functional, cell-based
Summary of the method: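 HCT116 cells were plated at 5×10^4 per well overnight, given 1 µM for 24–48 h at 37 °C, 5% CO2 (controls without drug), washed with cold saline and harvested. One aliquot was stained with Annexin V-FITC per the manufacturer and analysed by flow cytometry.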

HCT-116 [5] = experiment: Induction of apoptosis in human HCT116 cells assessed as internucleosomal DNA fragmentation at 1 uM after 24 to 48 hrs by agarose gel by electrophoresis; format: functional, cell-based
Summary of the method: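 HCT116 cells were seeded at 5×10^4 per well overnight and treated with 1 µM for 24–48 h, with drug-free controls. Cells were lysed for 30 min on ice in 350 mM NaCl, 20 mM Tris-HCl pH 7.4, 2 mM MgCl2, 1 mM DTT and 0.5% NP-40. DNA was phenol-chloroform extracted, ethanol/sodium acetate precipitated, and run on a 1% agarose gel.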

HCT-116 [6] = experiment: Induction of apoptosis in human HCT116 cells assessed as increase of hypodiploid nuclei at sub-G1 phase at 1 uM after 24 to 48 hrs […] by flow cytometry; format: functional, cell-based
Summary of the method: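 HCT116 cells were seeded at 5×10^4 per well overnight, then exposed to 1 µM for 24–48 h at 37 °C with drug-free controls. Cells were washed in cold saline and lysed in 0.1% sodium citrate, 0.3% NP-40, 50 µg/ml RNase A and 10 µg/ml propidium iodide. Flow cytometry on FL2 gave the percentage of hypodiploid (sub-G1) nuclei.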

SK-BR-3 = experiment: Cytotoxicity against human SK-BR-3 cells after 72 hrs by MTT assay; format: functional, cell-based; summary of the method: as §1
SK-OV-3 = experiment: Cytotoxicity against human SKOV3 cells after 72 hrs by MTT assay; format: functional, cell-based; summary of the method: as §1
Fem-X = experiment: Cytotoxicity against human Fem-X cells after 72 hrs by MTT assay; format: functional, cell-based; summary of the method: as §1
MCF7 = experiment: Cytotoxicity against human MCF7 cells after 72 hrs by MTT assay; format: functional, cell-based; summary of the method: as §1
Mel-Kor = experiment: Cytotoxicity against human Mel-Kor cells after 72 hrs by MTT assay; format: functional, cell-based; summary of the method: as §1
Jurkat = experiment: Cytotoxicity against human Jurkat cells after 72 hrs by MTT assay; format: functional, cell-based; summary of the method: as §1
PBL = experiment: Cytotoxicity against human PBL cells after 72 hrs by MTT assay; format: cell-based
Summary of the method: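 Lymphocytes were freshly isolated from peripheral blood of four healthy donors and pooled. 5×10^3 cells per well were treated with increasing concentrations in triplicate (DMSO stocks diluted in water) or 0.1% DMSO vehicle for 72 h. MTT was added for 2 h, then formazan dissolved in DMSO and read at 540 nm. IC50 was the concentration giving 50% viability relative to vehicle.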

SMILES | IC50 (HCT-116 [1]) | IC50 (K562) | other results
CCCCCCCCCCn1cc([C+](c2cn(CCCCCCCCCC)c3ccccc23)c2cn(CCCCCCCCCC)c3ccccc23)c2ccccc21 | 16400 nM | 12400 nM | 
CCCn1cc([C+](c2cn(CCC)c3ccccc23)c2cn(CCC)c3ccccc23)c2ccccc21 | 1000 nM | 200 nM | 
CCCCCn1cc([C+](c2cn(CCCCC)c3ccccc23)c2cn(CCCCC)c3ccccc23)c2ccccc21 | 150 nM | 50 nM | Activity (HCT-116 [2]): Active; Activity (HCT-116 [3]): Active; Activity (HCT-116 [4]): Active; Activity (HCT-116 [5]): Active; Activity (HCT-116 [6]): Active; Activity (SK-BR-3): Active; Activity (SK-OV-3): Active; Activity (Fem-X): Active; Activity (MCF7): Active; Activity (Mel-Kor): Active; Activity (Jurkat): Active; Activity (PBL): Non-toxic
c1ccc(Cn2cc([C+](c3cn(Cc4ccccc4)c4ccccc34)c3cn(Cc4ccccc4)c4ccccc34)c3ccccc32)cc1 | 15000 nM | 9300 nM | 
CCCCCCn1cc([C+](c2cn(CCCCCC)c3ccccc23)c2cn(CCCCCC)c3ccccc23)c2ccccc21 | 300 nM | 74 nM | 
c1ccc2c([C+](c3c[nH]c4ccccc34)c3c[nH]c4ccccc34)c[nH]c2c1 | 2300 nM | 1600 nM | 
CCn1cc([C+](c2cn(CC)c3ccccc23)c2cn(CC)c3ccccc23)c2ccccc21 | 1300 nM | 200 nM | 
Cn1cc([C+](c2cn(C)c3ccccc23)c2cn(C)c3ccccc23)c2ccccc21 | 3200 nM | 3200 nM | 
CCCCn1cc([C+](c2cn(CCCC)c3ccccc23)c2cn(CCCC)c3ccccc23)c2ccccc21 | 300 nM | 90 nM | 
